Results as given in ChEMBL document CHEMBL1817593, “C5'-Alkyl Substitution Effects on Digitoxigenin α-l-Glycoside Cancer Cytotoxicity” (ACS Med Chem Lett, 2011).

Columns and labels:
Format in all cases: functional
[1] = system: NCI-H460; assay: Cytotoxicity against human NCI-H460 cells assessed as cell viability after 48 hrs by MTT assay; details: NCI-H460, 48 h
Outline: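 NCI-H460 cells were exposed to drug for 48 h, and viability was read by MTT as mitochondrial enzymatic activity. GI50 was derived from dose-response curves (1 nM–10 μM). Values are from three independent experiments with duplicate determinations, given with standard error of the mean.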

[2] = system: HL-60(TB); assay: Cytotoxicity against human HL-60(TB) cells after 48 hrs by sulforhodamine B assay; details: HL-60, 48 h
[3] = system: SW-620; assay: Cytotoxicity against human SW620 cells after 48 hrs by sulforhodamine B assay; details: SW-620, 48 h
[4] = system: NCI-H522; assay: Cytotoxicity against human NCI-H522 cells after 48 hrs by sulforhodamine B assay; details: NCI-H522, 48 h
[5] = system: NCI-H460; assay: Cytotoxicity against human NCI-H460 cells assessed as cell death in serum free medium at 1000 nM after 12 hrs by Hoechst 33342/propidium iodide staining based fluorescence microscopy
Outline: (§1)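 NCI-H460 human lung cancer cells exposed 12 h to 10 nM–10 μM drug, including a 50 nM single-concentration test. Nuclei were stained with Hoechst 33342 and necrotic cells with propidium iodide. Apoptotic cells were scored by condensed or fragmented blue nuclei and necrotic cells by red PI staining. Total cell death (apoptosis plus necrosis) was recorded; N = 6.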

[6] = system: COLO 205; assay: Cytotoxicity against human COLO205 cells after 48 hrs by sulforhodamine B assay; details: COLO 205, 48 h
[7] = system: SNB-75; assay: Cytotoxicity against human SNB75 cells after 48 hrs by sulforhodamine B assay; details: SNB-75, 48 h
[8] = system: IGROV-1; assay: Cytotoxicity against human IGROV1 cells after 48 hrs by sulforhodamine B assay; details: IGROV-1, 48 h
[9] = system: MCF7; assay: Cytotoxicity against human MCF7 cells after 48 hrs by sulforhodamine B assay; details: MCF7, 48 h
[10] = system: NCI-H460; assay: Cytotoxicity against human NCI-H460 cells assessed as cell death in serum free medium at 500 nM after 12 hrs by Hoechst 33342/propidium iodide staining based fluorescence microscopy; outline: as §1
[11] = system: 786-0; assay: Cytotoxicity against human 786-0 cells after 48 hrs by sulforhodamine B assay; details: 786-0, 48 h
[12] = system: SK-OV-3; assay: Cytotoxicity against human SKOV3 cells after 48 hrs by sulforhodamine B assay; details: SK-OV-3, 48 h
[13] = system: A498; assay: Cytotoxicity against human A498 cells after 48 hrs by sulforhodamine B assay; details: A498, 48 h
[14] = system: EKVX; assay: Cytotoxicity against human EKVX cells after 48 hrs by sulforhodamine B assay
[15] = system: NCI-H460; assay: Cytotoxicity against human NCI-H460 cells assessed as cell death in serum free medium at 10 nM after 12 hrs by Hoechst 33342/propidium iodide staining based fluorescence microscopy; outline: as §1
[16] = system: NCI-H460; assay: Cytotoxicity against human NCI-H460 cells assessed as cell viability at 1 nM after 48 hrs by MTT assay; details: NCI-H460, 48 h, read-out: Activity
Outline: (§2)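 Viability of NCI-H460 cells was measured by MTT (mitochondrial enzymatic activity) after 48 h exposure, within a dose series spanning 1 nM–10 μM. N = 9, analysed by two-way ANOVA.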

[17] = system: PC-3; assay: Cytotoxicity against human PC3 cells after 48 hrs by sulforhodamine B assay; details: PC-3, 48 h
[18] = system: UACC-62; assay: Cytotoxicity against human UACC62 cells after 48 hrs by sulforhodamine B assay; details: UACC-62, 48 h
[19] = system: SNB-19; assay: Cytotoxicity against human SNB19 cells after 48 hrs by sulforhodamine B assay; details: SNB-19, 48 h
[20] = system: NCI-H460; assay: Cytotoxicity against human NCI-H460 cells assessed as cell viability at 50 nM after 48 hrs by MTT assay; details: NCI-H460, 48 h, read-out: Activity; outline: as §2
[21] = system: NCI-H460; assay: Cytotoxicity against human NCI-H460 cells assessed as cell death in serum free medium at 250 nM after 12 hrs by Hoechst 33342/propidium iodide staining based fluorescence microscopy; outline: as §1
[22] = system: A549; assay: Cytotoxicity against human A549/ATCC cells after 48 hrs by sulforhodamine B assay; details: A549, 48 h
[23] = system: ACHN; assay: Cytotoxicity against human ACHN cells after 48 hrs by sulforhodamine B assay
[24] = system: SK-MEL-5; assay: Cytotoxicity against human SK-MEL-5 cells after 48 hrs by sulforhodamine B assay; details: SK-MEL-5, 48 h
[25] = system: NCI-H460; assay: Cytotoxicity against human NCI-H460 cells after 48 hrs by sulforhodamine B assay; details: NCI-H460, 48 h
[26] = system: MDA-MB-231; assay: Cytotoxicity against human MDA-MB-231 cells after 48 hrs by sulforhodamine B assay; details: MDA-MB-231, 48 h
[27] = system: NCI-H23; assay: Cytotoxicity against human NCI-H23 cells after 48 hrs by sulforhodamine B assay; details: NCI-H23, 48 h
[28] = system: K562; assay: Cytotoxicity against human K562 cells after 48 hrs by sulforhodamine B assay; details: K562, 48 h
[29] = system: OVCAR-5; assay: Cytotoxicity against human OVCAR5 cells after 48 hrs by sulforhodamine B assay; details: OVCAR-5, 48 h
[30] = system: SF-268; assay: Cytotoxicity against human SF268 cells after 48 hrs by sulforhodamine B assay; details: SF-268, 48 h
[31] = system: LOX IMVI; assay: Cytotoxicity against human LOXIMVI cells after 48 hrs by sulforhodamine B assay
[32] = system: NCI-H460; assay: Growth inhibition of human NCI-H460 cells after 48 hrs by MTT assay
Outline: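 NCI-H460 viability measured by MTT (mitochondrial enzymatic activity) after 48 h exposure at 1 nM to 10 μM. GI50 derived from dose-response curves, with N = 9 and two-way ANOVA. Values are the mean of three independent experiments with duplicate determinations.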

[33] = system: SK-MEL-2; assay: Cytotoxicity against human SK-MEL-2 cells after 48 hrs by sulforhodamine B assay; details: SK-MEL-2, 48 h
[34] = system: RXF 393; assay: Cytotoxicity against human RXF393 cells after 48 hrs by sulforhodamine B assay; details: RXF 393, 48 h
[35] = system: NCI-H460; assay: Cytotoxicity against human NCI-H460 cells assessed as cell viability at 10 nM after 48 hrs by MTT assay; details: NCI-H460, 48 h, read-out: Activity; outline: as §2
[36] = system: SK-MEL-28; assay: Cytotoxicity against human SK-MEL-28 cells after 48 hrs by sulforhodamine B assay; details: SK-MEL-28, 48 h
[37] = system: Malme-3M; assay: Cytotoxicity against human MALME-3M cells after 48 hrs by sulforhodamine B assay
[38] = system: SF-539; assay: Cytotoxicity against human SF539 cells after 48 hrs by sulforhodamine B assay; details: SF-539, 48 h
[39] = system: NCI-H460; assay: Cytotoxicity against human NCI-H460 cells assessed as cell death in serum free medium at 25 nM after 12 hrs by Hoechst 33342/propidium iodide staining based fluorescence microscopy; outline: as §1
[40] = system: KM12; assay: Cytotoxicity against human KM12 cells after 48 hrs by sulforhodamine B assay; details: KM12, 48 h
[41] = system: Hs-578T; assay: Cytotoxicity against human Hs578T cells after 48 hrs by sulforhodamine B assay
[42] = system: NCI-H460; assay: Cytotoxicity against human NCI-H460 cells assessed as cell viability at 25 nM after 48 hrs by MTT assay; details: NCI-H460, 48 h, read-out: Activity; outline: as §2

SMILES: CC(C)[C@@H]1O[C@@H](O[C@H]2CC[C@@]3(C)[C@H](CC[C@@H]4[C@@H]3CC[C@]3(C)[C@@H](C5=CC(=O)OC5)CC[C@]43O)C2)CC[C@H]1O
- GI50 [1]: 7.66 nM
- GI50 [2]: 14.3 nM
- GI50 [3]: 42.8 nM
- GI50 [4]: 26 nM
- Activity [5]: 90.66%
- GI50 [6]: 207 nM
- GI50 [7]: 92.6 nM
- GI50 [8]: 54.2 nM
- GI50 [9]: 161 nM
- Activity [10]: 50.85%
- GI50 [11]: 26.8 nM
- GI50 [12]: 118 nM
- GI50 [13]: 90.1 nM
- GI50 [14]: 31.9 nM
- Activity [15]: 9.96%
- viability at 0.001 µM [16]: 81.1%
- GI50 [17]: 61.9 nM
- GI50 [18]: 119 nM
- GI50 [19]: 185 nM
- viability at 0.05 µM [20]: 22.2%
- Activity [21]: 22.73%
- GI50 [22]: 17.7 nM
- GI50 [23]: 17 nM
- GI50 [24]: 22.6 nM
- GI50 [25]: 21.7 nM
- GI50 [26]: 259 nM
- GI50 [27]: 29.4 nM
- GI50 [28]: 47 nM
- GI50 [29]: 107 nM
- GI50 [30]: 26.3 nM
- GI50 [31]: 26.9 nM
- GI50 [32]: Dose-dependent effect
- GI50 ([32]; NCI-H460, 48 h): 8 nM
- GI50 [33]: 170 nM
- GI50 [34]: 14 nM
- viability at 0.01 µM [35]: 50.7%
- GI50 [36]: 252 nM
- GI50 [37]: 63.6 nM
- GI50 [38]: 27.6 nM
- Activity [39]: 12.07%
- GI50 [40]: 152 nM
- GI50 [41]: 13.6 nM
- viability at 0.025 µM [42]: 30.1%

SMILES: CC(C)C[C@@H]1O[C@@H](O[C@H]2CC[C@@]3(C)[C@H](CC[C@@H]4[C@@H]3CC[C@]3(C)[C@@H](C5=CC(=O)OC5)CC[C@]43O)C2)CC[C@H]1O
- GI50 [1]: 8.27 nM
- GI50 [2]: 18.3 nM
- GI50 [3]: 32 nM
- GI50 [4]: 23.6 nM
- Activity [5]: 94.8%
- GI50 [6]: 170 nM
- GI50 [7]: 85.3 nM
- GI50 [8]: 29.9 nM
- GI50 [9]: 52.8 nM
- Activity [10]: 62.18%
- GI50 [11]: 23.3 nM
- GI50 [12]: 43.1 nM
- GI50 [13]: 27 nM
- GI50 [14]: 31.7 nM
- Activity [15]: 10.03%
- viability at 0.001 µM [16]: 81.8%
- GI50 [17]: 46.3 nM
- GI50 [18]: 50.5 nM
- GI50 [19]: 58.9 nM
- viability at 0.05 µM [20]: 25.1%
- Activity [21]: 21.86%
- GI50 [22]: 13.4 nM
- GI50 [23]: 12.2 nM
- GI50 [24]: 27.7 nM
- GI50 [25]: 20.9 nM
- GI50 [26]: 225 nM
- GI50 [27]: 25.7 nM
- GI50 [28]: 26.9 nM
- GI50 [29]: 113 nM
- GI50 [30]: 26.3 nM
- GI50 [31]: 27.2 nM
- GI50 [32]: Dose-dependent effect
- GI50 ([32]; NCI-H460, 48 h): 8 nM
- GI50 [33]: 115 nM
- GI50 [34]: 18.6 nM
- viability at 0.01 µM [35]: 49.2%
- GI50 [36]: 133 nM
- GI50 [37]: 25.7 nM
- GI50 [38]: 23.8 nM
- Activity [39]: 12.41%
- GI50 [40]: 55.9 nM
- GI50 [41]: 7.5 nM
- viability at 0.025 µM [42]: 36.6%
